Experimental data reported in ChEMBL document CHEMBL4837261, “Optimization of TopoIV Potency, ADMET Properties, and hERG Inhibition of 5-Amino-1,3-dioxane-Linked Novel Bacterial Topoisomerase Inhibitors: Identification of a Lead with In Vivo Efficacy against MRSA” (J Med Chem, 2021).
Values after ≈ are worked out from the molar mass of the structure shown.

Tests used:
Topoisomerase IV = Topoisomerase IV (Staphylococcus aureus, UniProt P0C1S7+P0C1U9); experiment: Inhibition of Staphylococcus aureus topoisomerase IV decatenation activity using kDNA as substrate by ethidium bromide/bromophenol blue staining based agarose gel electrophoresis analysis; format: protein-complex assay
Staphylococcus aureus [1] = experiment: Antibacterial activity against Staphylococcus aureus 3527 by CLSI method; format: functional
Staphylococcus aureus [2] = experiment: Antibacterial activity against Staphylococcus aureus ATCC 29213 by CLSI method; format: functional
Staphylococcus aureus [3] = experiment: Antibacterial activity against cystic fibrosis isolate Staphylococcus aureus by CLSI method; format: functional
Staphylococcus aureus [4] = experiment: Antibacterial activity against methicillin-resistant Staphylococcus aureus USA300 by CLSI method; format: functional
Staphylococcus aureus [5] = experiment: Antibacterial activity against Staphylococcus aureus harbouring GyrA D83N mutant by CLSI method; format: functional
[6] = Growth inhibition of human K/VP.5 cells incubated for 48 hrs by NBTI cell counting analysis; format: functional; details: K562, 48 h
DNA gyrase [7] = target: DNA gyrase (Staphylococcus aureus, UniProt P0A0K8+P20831); experiment: Inhibition of Staphylococcus aureus Gyrase supercoiling activity assessed as reduction in supercoiling pBR322 DNA by measuring relaxation by bromophenol blue staining based TAE gel method; format: protein-complex assay
DNA gyrase [8] = target: DNA gyrase (Staphylococcus aureus, UniProt P0A0K8+P20831, D83N); experiment: Inhibition of Staphylococcus aureus DNA Gyrase D83N mutant assessed as reduction in supercoiling pBR322 DNA by measuring relaxation by bromophenol blue staining based TAE gel method
Staphylococcus aureus [9] = experiment: Selectivity index, ratio of IC50 for inhibition of Staphylococcus aureus topoisomerase IV decatenation activity to IC50 for inhibition of Staphylococcus aureus DNA gyrase supercoiling activity
Procedure, shortened: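 Both IC50s were measured in gel-based assays with S. aureus enzymes: supercoiling inhibition for DNA gyrase and decatenation inhibition for TopoIV. The ratio is TopoIV IC50 divided by gyrase IC50.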

Staphylococcus aureus [10] = experiment: Selectivity ratio of IC50 for inhibition of Staphylococcus aureus Gyrase D83N mutant to IC50 for inhibition of Staphylococcus aureus Gyrase
Procedure, shortened: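 Ratio of two IC50s: the IC50 from the D83N mutant gyrase supercoiling assay (commercial kit) divided by the IC50 from the gel-based wild-type S. aureus gyrase supercoiling assay.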

Streptococcus pneumoniae = experiment: Antibacterial activity against Streptococcus pneumoniae by CLSI method; format: functional
Enterococcus sp. = experiment: Antibacterial activity against Enterococcus sp. by CLSI method; format: functional
Acinetobacter baumannii = experiment: Antibacterial activity against Acinetobacter baumannii by CLSI method; format: functional
Staphylococcus aureus [11] = experiment: Antibacterial activity against Staphylococcus aureus by CLSI method; format: functional
Procedure, shortened: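 MICs were determined by broth microdilution per CLSI guidelines, in triplicate at minimum. Strains were S. aureus ATCC 29213, MRSA USA300 and a cystic fibrosis respiratory isolate, and ranges are given where seen.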

SMILES	IC50 (Topoisomerase IV)	MIC (Staphylococcus aureus [1])	MIC (Staphylococcus aureus [2])	MIC (Staphylococcus aureus [3])	MIC (Staphylococcus aureus [4])	MIC (Staphylococcus aureus [5])	IC50 [6]	IC50 (DNA gyrase [7])	IC50 (DNA gyrase [8])	Ratio IC50 (Staphylococcus aureus [9])	Ratio IC50 (Staphylococcus aureus [10])	MIC50 (Streptococcus pneumoniae)	MIC50 (Enterococcus sp.)	MIC50 (Acinetobacter baumannii)	MIC50 (Staphylococcus aureus [11])
COc1ccc2ncc(F)c(C(O)C[C@H]3OC[C@H](NCc4ccc5c(c4)OCCO5)CO3)c2n1 (mixture of isomers)	3.2 µM	≤ 0.25 µg/mL	≤ 0.25 µg/mL	0.5 µg/mL (≈ 1.06 µM)	0.25 µg/mL (≈ 0.53 µM)	8 µg/mL (≈ 17 µM)	39.2 µM	0.022 µM	–	–	–	–	–	–	–
COc1ccc2ncc(=O)n(CC(O)[C@H]3OC[C@H](NCc4ccc5c(c4)OCCO5)CO3)c2c1 (mixture of isomers)	4 µM	0.5 µg/mL (≈ 1.06 µM)	0.125 µg/mL (≈ 0.266 µM)	0.25 µg/mL (≈ 0.532 µM)	0.5 µg/mL (≈ 1.06 µM)	8 µg/mL (≈ 17 µM)	71.1 µM	0.019 µM	–	–	–	–	–	–	–
COc1ccc2ncc(F)c(C(O)C[C@H]3OC[C@H](NCc4ccc(Cl)c(Cl)c4)CO3)c2c1 (mixture of isomers)	8.1 µM	≤ 0.25 µg/mL	≤ 0.25 µg/mL	0.5 µg/mL (≈ 1.04 µM)	0.5 µg/mL (≈ 1.04 µM)	4 µg/mL (≈ 8.31 µM)	24.5 µM	0.16 µM	–	–	–	–	–	–	–
COc1ccc2ncc(F)c(C(O)C[C@H]3OC[C@H](NCc4cc5c(cn4)OCCO5)CO3)c2c1 (mixture of isomers)	14 µM	1 µg/mL (≈ 2.12 µM)	0.5 µg/mL (≈ 1.06 µM)	0.5 µg/mL (≈ 1.06 µM)	1 µg/mL (≈ 2.12 µM)	16 µg/mL (≈ 33.9 µM)	> 100 µM	–	–	–	–	–	–	–	–
COc1ccc2ncc(F)c(C[C@H](O)[C@H]3OC[C@H](NCc4cc5c(cn4)OCCC5)CO3)c2n1	1.3 µM	0.5 µg/mL (≈ 1.06 µM)	0.125 µg/mL (≈ 0.266 µM)	0.5 µg/mL (≈ 1.06 µM)	–	8 µg/mL (≈ 17 µM)	80.5 µM	0.14 µM	13 µM	–	–	–	–	–	–
COc1ccc2ncc(F)c(C[C@H](O)[C@H]3OC[C@H](NCc4ccc5c(n4)NC(=O)CO5)CO3)c2c1	1.3 µM	0.25 µg/mL (≈ 0.516 µM)	0.5 µg/mL (≈ 1.03 µM)	0.5 µg/mL (≈ 1.03 µM)	0.25 µg/mL (≈ 0.516 µM)	4 µg/mL (≈ 8.26 µM)	> 50 µM	0.084 µM	1.9 µM	–	–	–	–	–	–
COc1ccc2ncc(F)c(C(O)C[C@H]3OC[C@H](NCc4ccc(C)cc4)CO3)c2c1 (mixture of isomers)	14 µM	0.5 µg/mL (≈ 1.17 µM)	0.125 µg/mL (≈ 0.293 µM)	0.5 µg/mL (≈ 1.17 µM)	0.5 µg/mL (≈ 1.17 µM)	16 µg/mL (≈ 37.5 µM)	21.7 µM	0.11 µM	–	–	–	–	–	–	–
COc1ccc2ccc(F)c(C[C@H](O)[C@H]3OC[C@H](NCc4cc5c(nn4)OCCS5)CO3)c2n1	4.6 µM	0.5 µg/mL (≈ 1.02 µM)	0.25 µg/mL (≈ 0.512 µM)	0.25 µg/mL (≈ 0.512 µM)	0.5 µg/mL (≈ 1.02 µM)	4 µg/mL (≈ 8.19 µM)	–	0.12 µM	12 µM	39	99	–	–	–	–
COc1ccc2ncc(F)c(C(O)C[C@H]3OC[C@H](NCc4cc5c(nn4)OCCS5)CO3)c2c1 (mixture of isomers)	11 µM	1 µg/mL (≈ 2.05 µM)	0.5 µg/mL (≈ 1.02 µM)	1 µg/mL (≈ 2.05 µM)	1 µg/mL (≈ 2.05 µM)	16 µg/mL (≈ 32.8 µM)	> 200 µM	0.37 µM	–	–	–	–	–	–	–
COc1ccc2ccc(F)c(C[C@H](O)[C@H]3OC[C@H](NCc4ccc(Cl)c(Cl)c4)CO3)c2n1	2.3 µM	0.25 µg/mL (≈ 0.519 µM)	0.25 µg/mL (≈ 0.519 µM)	0.25 µg/mL (≈ 0.519 µM)	0.5 µg/mL (≈ 1.04 µM)	4 µg/mL (≈ 8.31 µM)	–	0.043 µM	–	54	–	–	–	–	–
COc1ccc2ncc(F)c(C[C@H](O)[C@H]3OC[C@H](NCc4ccc(C)cc4)CO3)c2c1	4.1 µM	0.5 µg/mL (≈ 1.17 µM)	0.25 µg/mL (≈ 0.586 µM)	0.25 µg/mL (≈ 0.586 µM)	0.5 µg/mL (≈ 1.17 µM)	8 µg/mL (≈ 18.8 µM)	–	0.014 µM	–	294	–	–	–	–	–
COc1ccc2ncc(F)c(C[C@H](O)[C@H]3OC[C@H](NCc4cc5c(cn4)OCS5)CO3)c2n1	0.43 µM	0.125 µg/mL (≈ 0.263 µM)	0.06 µg/mL (≈ 0.126 µM)	0.25 µg/mL (≈ 0.527 µM)	0.125 µg/mL (≈ 0.263 µM)	1 µg/mL (≈ 2.11 µM)	118 µM	0.099 µM	5.9 µM	–	–	–	–	–	–
COc1ccc2ncc(F)c(C[C@H](O)[C@H]3OC[C@H](NCc4ccc(Cl)c(Cl)c4)CO3)c2n1	1.1 µM	0.125 µg/mL (≈ 0.259 µM)	≤ 0.25 µg/mL	0.125 µg/mL (≈ 0.259 µM)	0.125 µg/mL (≈ 0.259 µM)	4 µg/mL (≈ 8.29 µM)	22.2 µM	0.16 µM	5.5 µM	–	–	4 µg/mL (≈ 8.29 µM)	0.06 µg/mL (≈ 0.124 µM)	> 64 µg/mL	0.06 µg/mL (≈ 0.124 µM)
